Values without a mark were called inactive. Results filed as inconclusive are left out. Active and inactive are the calls of the source.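 Rule for the calls, unless noted: active = growth inhibition above 25% in both replicates, a cutoff set 3 SD above the mean; inconclusive = above 25% in only one replicate; inactive = the rest.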
Columns and labels:
[1] = OD615 S. cerevisiae growth inhibition, permissive medium, pilot counter-assay, permissive growth control for S. cerevisiae lifespan shortening project (AID 705); conditions: OD615, 24 h, at 10 µM, active compounds read high
Outline: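 System: Engineered DeaD yeast | Buffer or medium: SC raffinose/galactose permissive medium | Incubation: Cells pre-grown 4 h, then 24 h compound exposure, 30 °C humidified | Measured by: Absorbance (optical density) at 615 nm | Read-out: Reduction in yeast growth (OD615)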

[2] = Restrictive medium S. cerevisiae growth inhibition, OD615, pilot screen of yeast lifespan reduction project, restrictive growth control (AID 706;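 active = growth inhibition above a set limit, 3 SD over mean compound inhibition, in both replicates, cut at about 43% in these data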;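 note: modified DeaD lifespan yeast strain shifted to restrictive glucose medium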); conditions: OD615, 48 h, at 10 µM, active compounds read high
Outline: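 Material: modified S. cerevisiae; Medium: glucose-based CSMM-D restrictive medium; Compound dosing: one concentration, 10 µM final, 0.25% DMSO; Incubation: 48 h compound exposure at 30 °C; Measured by: OD615.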

[3] = viability gain of MRP-1-high H69AR cells under doxorubicin, pilot screen, MRP-1 activator project, CellTiter-Glo, duplicate (AID 807;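 active = viability increase at or above a cutoff of the median across tested compounds plus 3 SD, cut at about 8.5% in these data, passing the limit was not always enough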;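 note: compound pretreatment 18-22 h then 72 h combined with doxorubicin; 0% = doxorubicin alone and 100% = vehicle without doxorubicin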); conditions: H69AR viability with doxorubicin, CellTiter-Glo luminescence; at 10 µM; active compounds read high
[4] = growth suppression of beta-catenin knockout HCT116, pilot screen, human colon tumor cells (AID 823;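 active = cell viability at or below a set limit in both duplicate runs, the limit being the all-compound median minus 4 SD, cut at about 23% in these data, passing the limit was not always enough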;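 note: 0% = wells killed by 20 µM Hyamine and 100% = untreated DMSO cell wells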); conditions: CellTiter-Glo, 60 h, at 10 µM, active compounds read low
[5] = growth suppression of PTEN-deleted HCT116, pilot screen, cell-based, HCT116 clonal line, CellTiter-Glo (AID 824;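 active = viability at or below 27.92% in each of two runs, the all-compound median minus 4 SD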;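 note: 0% = 20 µM Hyamine control and 100% = vehicle cell control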); conditions: 60 h, at 10 µM, active compounds read low
[6] = inhibitors of the yeast RAM network, pilot screen, dse1pr::URA3 reporter, 5-FOA selection (AID 869;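 active = inhibition over a set limit, the all-compound mean plus 3 SD, in both replicate runs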;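 note: 0% = DMSO wells with no growth and 100% = 10 µM 1-NA-PP1 with full growth; RAM network block rescues cells from 5-FOA so hits raise OD615 growth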); conditions: S. cerevisiae dse1pr::URA3 5-FOA growth, OD615, 2 d; at 10 µM; active compounds read high; strain carries analog-sensitive mutant Cbk1 kinase
[7] = RAM signaling pathway blockade in yeast – S. cerevisiae, Pdr1DBD-CYC8 efflux-inhibited sensitized strain, primary screen (AID 1298;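 active = RAM network inhibition above 8.4% in each of two replicates, 3 SD over the compound average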;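 note: 0% = DMSO untreated cells without growth and 100% = 10 µM 1-NA-PP1 full growth; higher means more yeast growth rescued from 5-FOA killing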); conditions: S. cerevisiae cbk1-as DSE1-URA3 strain, 5-FOA growth OD615, 2 d; at 50 µM; active compounds read high

SMILES | growth inhibition [1] | growth inhibition [2] | viability increase [3] | viability [4] | viability [5] | inhibition [6] | RAM network inhibition [7]
CCOc1ccc(N2CC(C(=O)NCCC3=CCCCC3)CC2=O)cc1 (stereo unspecified) | -1.23% | -18.5% | 0.15% | 99.6% | 93.8% | 0.36% | 3.96%
CCN1CCN(Cc2ccc(NC(=O)CC3Oc4ccc(C)cc4NC3=O)cc2)CC1 (stereo unspecified) | -3.29% | 1.68% | -0.91% | 93% | 101% | 0.29% | 2.33%
O=C(NCC1CCCO1)c1ccc2c(c1)N(Cc1ccccc1)C(=O)CS2=O (stereo unspecified) | -1.31% | 8.91% | -0.66% | 91.2% | 88.3% | 1.06% | 0.78%
COc1ccc(-c2nnc3ccc(SCC(=O)N4CCCCC4)nn23)cc1OC | 3.98% | 18.9% | -4.61% | 98.3% | 98.9% | 0.24% | 2.36%
O=C(O)CCCC(=O)N1CCc2cc(S(=O)(=O)N3CCc4ccccc43)ccc21 | -2.29% | -2.17% | -0.98% | 90.7% | 91.8% | 1.98% | 1.3%
Cc1onc(-c2ccccc2Cl)c1C(=O)Nc1ccccc1C(N)=O | -9.31% | -29.5% | -3.08% | 90.2% | 85.5% | 0.895% | 0.67%
COCn1c(-c2cccc(Br)c2)nc2ccccc21 | -10.2% | 3.42% | -4.2% | 85.2% | 86.8% | 1.17% | 3.8%
CCOC(=O)N1CCC(NC(=O)CCc2c(C)nc3c(c(C)nn3-c3ccccc3)c2C)CC1 | -8.02% | 0.22% | -1.37% | 100% | 89.5% | 2.38% | 4.08%
O=C(O)c1cc(-c2ccc(Cl)cc2)n[nH]1 | -6.99% | 0.335% | -0.39% | 100% | 96% | 0.27% | 0.61%
COc1ccc(-c2nnc(NC(=O)C(C)C)o2)cc1 | 2.56% | 6.86% | -1.77% | 103% | 102% | 1.23% | 4.26%
O=C1N2CN(C(c3ccccc3)c3ccccc3)CN=C2SC1(CO)CO | -9.07% | -4.68% | -2.69% | 62.9% | 74.8% | 1.88% | 1.39%
CC(C)OCCCNC(=O)c1cc2c(=O)n(C)c3ccccc3c2n1C | 0.55% | -0.705% | -2.09% | 103% | 97% | 0.185% | 3.23%
COc1ccc(-c2oc(/N=C/N3CCOCC3)c(C#N)c2-c2ccc(OC)cc2)cc1 | -10.1% | -18.7% | -0.81% | 88.6% | 83.4% | 2.25% | 2.33%
CCN(CC)CCNC(=O)c1cn(CC)c2ccc(S(=O)(=O)N(C)C)cc2c1=O | 0.365% | 8.34% | -1.41% | 106% | 101% | 2.2% | 2.04%
CC1CCc2nn(CC(=O)N3CCCCCC3)cc2C1 (stereo unspecified) | -3.02% | 1.8% | -0.62% | 100% | 91.4% | 1.23% | 1.06%
Cc1cc2oc(C(=O)NCc3ccncc3)c(C)c2cc1C | -3.59% | 10.7% | 0.54% | 96.4% | 89.6% | 0.7% | -0.89%
COc1cccc(OC)c1C(=O)Nc1nnc(C(C)C)s1 | -6.36% | 6.23% | -1.98% | 89.9% | 85.1% | 2.25% | 0.97%
Clc1ccc(CSc2nnc(-c3ccccn3)n2Cc2ccco2)c(Cl)c1 | -2.3% | 11.9% | -3.47% | 70.2% | 64.1% | 1.68% | 7.51%
O=C(O)CCC(=O)c1ccc2c(c1)OCCO2 | -6.04% | 8.29% | -1.32% | 101% | 103% | 1.79% | -1.36%
O=C(COC(=O)c1ccc(Br)o1)Nc1nc2ccccc2s1 | -11.2% | -4.01% | -4.65% | 90.5% | 87.8% | 0.75% | 1.88%
COCC(=O)Nc1cc(=O)n(C)c(=O)n1C | -4.37% | -24.4% | -1.62% | 100% | 94.4% | 1.73% | -0.05%
COc1cccc(NS(=O)(=O)c2cn(C)c(=O)n(C)c2=O)c1 | -11% | -3.64% | -0.89% | 93.7% | 92.9% | 2.42% | 0.89%
O=C(NCCCN1CCCC1)c1ccc(CS(=O)(=O)c2ccc(Br)cc2)o1 | -5.7% | -13.3% | -0.99% | 90.6% | 96.5% | 1.63% | 2.23%
Cc1cccc(N2C(=O)SC(N(CC(=O)O)c3cccc(C)c3)C2=O)c1 (stereo unspecified) | -12.5% | 15.6% | -3.96% | 103% | 99.1% | 1.24% | 5.06%

SMILES | growth inhibition [1] | growth inhibition [2] | viability increase [3] | viability [4] | viability [5] | inhibition [6] | RAM network inhibition [7]
COc1ccc(C2=NOC(C(=O)N3CCN(c4ccccc4OC)CC3)C2)cc1 (stereo unspecified) | -7.36% | 0.135% | 2.8% | 99.9% | 88.5% | 2.17% | 4.09%
O=C(NCCCNC(=O)c1ccco1)c1ccco1 | -0.405% | 0.005% | -2.35% | 99.9% | 107% | -0.525% | 0.16%
CCCN1C(=O)c2cc(C(=O)NCc3cccs3)ccc2C1O (stereo unspecified) | -5.98% | -16.4% | -0.99% | 107% | 96.7% | 1.94% | -0.69%
CS(=O)(=O)NCCCc1ccccc1 | -3.13% | 9.6% | -1.36% | 96.6% | 94.5% | 0.325% | -0.88%
O=c1[nH]c(NCCCO)nc2c1C1(CCCC1)Cc1ccccc1-2 | -1.02% | -4.91% | -0.94% | 97.1% | 96.2% | -0.175% | 6.67%
COC(=O)C1=C(C)N2C(=O)CSC2=NC1c1ccc2c(c1)OCO2 (stereo unspecified) | 5.86% | 53.2% (active) | 0.55% | 93.3% | 98.8% | 0.03% | 0.78%
O=C1c2ccccc2CCC1C(O)c1ccccn1 (stereo unspecified) | -8.87% | -15.8% | -3.89% | 95.5% | 99.2% | 2.49% | 1.24%
CCOC(=O)c1cnn2c(C(F)(F)F)cc(-c3ccccc3)nc12 | -6.86% | -9.75% | -3.13% | 84% | 86.9% | 2.29% | 2.4%
CCN1C(=O)c2cccc3c(NC(=O)c4ccc(S(=O)(=O)N5CCOCC5)cc4)ccc1c23 | 14.5% | 3.86% | -6.36% | 65.6% | 65.8% | 1.11% | 2.6%
COc1ccccc1-c1nnc(NC(=O)C(C)SC2=NCCS2)s1 (stereo unspecified) | 5.92% | 48.7% (active) | -4.43% | 83.4% | 91.2% | -0.115% | 6.22%
S=c1nc(-c2ccccc2)n(CCCn2ccnc2)c2c1CCCC2 | -6.46% | -0.21% | 0.85% | 102% | 95.6% | 2.03% | -0.69%
CCOc1ccc2nc(NC(=O)COC)sc2c1 | -7.05% | -13.8% | 0.64% | 102% | 102% | 1.05% | 1.66%
O=C(NCCn1ccc2ccccc21)C1CCCCC1 | -13.3% | -15.1% | -0.84% | 87.7% | 87.2% | 2.12% | 2.92%
O=C(NCCN1CCOCC1)NC1(C(F)(F)F)Oc2ccccc2O1 | -11% | 4.58% | -4.99% | 76.3% | 84.5% | 0.645% | 0.82%
O=C(C1CCN(c2ncnc3c2sc2cccc(F)c23)CC1)N1CCOCC1 | 0.06% | 2.17% | -6.73% | 77.2% | 76.8% | 3.08% | 1.81%
COc1ccc(CCNc2nc(=O)[nH]nc2C)cc1OC | -14.6% | -16.5% | -1.65% | 96% | 96.5% | 2.62% | 0.16%
Cc1cc(NC(=O)CSCCc2ccncc2)no1 | -9.54% | -5.15% | -0.06% | 99.7% | 105% | 0.675% | 1.27%
O=C(Nc1nnc(-c2ccc(F)cc2)o1)c1ccco1 | -6.49% | -4.85% | -3.74% | 97.5% | 92.8% | 1.46% | 0.1%
CCc1ccc(N2C(=O)c3sc4nnc(C)c(=O)n4c3C2=O)cc1 | -19.9% | -7.66% | -1% | 87.9% | 76.9% | 1.4% | 0.21%
CN(C)S(=O)(=O)c1ccc(C(=O)Nc2ccc(Cl)cc2)cc1 | -3.1% | -5.55% | -1.63% | 77.5% | 88.8% | 2.33% | 3.74%
COc1ccc(-c2nc3n(n2)C(c2ccccc2Cl)C(C(N)=O)=C(C)N3)cc1 (stereo unspecified) | -14.2% | 0.71% | -0.48% | 96.9% | 96.2% | 1.66% | -1.36%
Cc1cccc(NC(=O)c2cccnc2)c1 | -3.06% | 4.14% | 1.56% | 97.2% | 96.5% | 0.405% | 5.69%
CCNc1nc2c(c(=O)[nH]c(=O)n2C)n1Cc1ccc(F)cc1 | -8.34% | -8.31% | -3.05% | 99% | 85.2% | 0.035% | 4.88%
COc1ccc(S(=O)(=O)NCc2ccccc2Cl)cc1OC | -5.85% | 2.66% | -1.42% | 102% | 96.1% | 1.98% | 2.86%
